Measured values taken from paper PMC5766324 (Pain, 2015).
Where a SMILES comes first, the peptide text is derived from it. The star is where a group is joined. Myristoyl = CCCCCCCCCCCCCC(=O)*

How the values were obtained:
[1] = cited from earlier work
[2] = i.c.v. dosing; previous studies; cited from earlier work
[3] = molecular target: N-type voltage-gated calcium channel (CaV2.2) (rat (endogenous in spinal cord)) (UniProt Q02294); assay: pull-down
[4] = Rotarod performance test; assay type: in vivo, rat; conditions: 20 μg/5 μL i.t.; cutoff 180 seconds; n = 5 to 6
[5] = tested on: Ca2+ currents in sensory neurons; conditions: cited from earlier work
[6] = tested on: CRMP2 phosphorylation; assay: Western blot of phospho-CRMP2 in peptide-treated DRG; assay type: cell-based, rat; conditions: 20 μM peptide, 2 hours, n = 3–6 wells
[7] = Paw incision model of postoperative pain; assay type: in vivo, rat
Method in brief: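 Male Sprague-Dawley rats received a plantar incision of the left hind paw under isoflurane. After 24 h of recovery, peptide or vehicle was given spinally. Thermal withdrawal latency (lift or lick; 30-s cutoff) and tactile withdrawal thresholds were measured every 15 min for the first hour, then every 30 min for 4 h.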

[8] = tested on: Na+ currents, catecholamine A differentiated cell line; conditions: chronic application, 20 μM overnight; n = 5 to 8 cells
[9] = Carrageenan-induced thermal hypersensitivity; assay type: in vivo, rat; conditions: 20 μg/5 μL i.t., 3 hours after carrageenan; tat-CBD3 at 90, 120, 210, 240, 300 minutes; myr-tat-CBD3 at 15, 60, 90, 120, 180 minutes; n = 5–6
[10] = tested on: small-diameter DRG neurons; assay: Current clamp, excitability of small-diameter DRG neurons; assay type: cell-based, rat; conditions: step of depolarizing current; n = 4 to 6 cells; P < 0.001
Method in brief: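 Whole-cell current clamp of acutely dissociated small-diameter DRG neurons at ~23°C. Pipette solution (mM): 140 KCl, 10 NaCl, 1 MgCl2, 1 EGTA, 10 HEPES pH 7.2, 1 ATP-Mg. Cells were held at resting potential (−40 to −62 mV). A 1-s depolarizing current step was set to evoke 6–10 APs under control, and APs were counted before and after adding peptide to the bath. Signals were filtered at 5 kHz and […].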

[11] = molecular target: CRMP2 (Homo sapiens, UniProt Q16555); assay: CRMP2 oligomerization, glutaraldehyde cross-linking and silver-stained SDS-PAGE; assay type: biochemical; conditions: 20 μM peptide, 1 mM glutaraldehyde; n = 3
Method in brief: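 Bacterially expressed recombinant CRMP2, purified by affinity, anion-exchange and size-exclusion chromatography. About 4.6 μM CRMP2 was preincubated in 100 mM HEPES pH 7.3, 50 mM NaCl, with or without 20 μM peptide, for 15 min at room temperature. Glutaraldehyde (0.1, 1 or 10 mM) was added for 30 min. The reaction was stopped with loading dye and heat, and oligomers were resolved by SDS-PAGE with silver staining.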

[12] = tested on: CaV2.2; assay: Immunocytochemistry, confocal colocalization of CaV2.2 and CRMP2 in DRG; assay type: cell-based, rat; conditions: 20 μM peptide
Method in brief: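 DRG cultures were grown on poly-D-lysine coverslips in DMEM/F12 with 10% FBS, 5-FDU and uridine at 37°C, 5% CO2. Cells were exposed to vehicle or 20 μM peptide for 5 min, 20 min, 2 h or 48 h, then fixed (4% paraformaldehyde/4% sucrose, 20 min), permeabilized (0.1% Triton X-100) and blocked (3% BSA). Anti-CaV2.2 and anti-CRMP2 were applied overnight at 4°C. Confocal images were background-subtracted, and Pearson and Manders coefficients were computed from raw data.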

[13] = tested on: Ca2+ currents in sensory neurons; assay: Whole-cell voltage clamp, Ca2+ currents in sensory neurons; assay type: cell-based, rat

Sequence of N-type voltage-gated calcium channel (CaV2.2) (rat (endogenous in spinal cord)) (Q02294 whole entry): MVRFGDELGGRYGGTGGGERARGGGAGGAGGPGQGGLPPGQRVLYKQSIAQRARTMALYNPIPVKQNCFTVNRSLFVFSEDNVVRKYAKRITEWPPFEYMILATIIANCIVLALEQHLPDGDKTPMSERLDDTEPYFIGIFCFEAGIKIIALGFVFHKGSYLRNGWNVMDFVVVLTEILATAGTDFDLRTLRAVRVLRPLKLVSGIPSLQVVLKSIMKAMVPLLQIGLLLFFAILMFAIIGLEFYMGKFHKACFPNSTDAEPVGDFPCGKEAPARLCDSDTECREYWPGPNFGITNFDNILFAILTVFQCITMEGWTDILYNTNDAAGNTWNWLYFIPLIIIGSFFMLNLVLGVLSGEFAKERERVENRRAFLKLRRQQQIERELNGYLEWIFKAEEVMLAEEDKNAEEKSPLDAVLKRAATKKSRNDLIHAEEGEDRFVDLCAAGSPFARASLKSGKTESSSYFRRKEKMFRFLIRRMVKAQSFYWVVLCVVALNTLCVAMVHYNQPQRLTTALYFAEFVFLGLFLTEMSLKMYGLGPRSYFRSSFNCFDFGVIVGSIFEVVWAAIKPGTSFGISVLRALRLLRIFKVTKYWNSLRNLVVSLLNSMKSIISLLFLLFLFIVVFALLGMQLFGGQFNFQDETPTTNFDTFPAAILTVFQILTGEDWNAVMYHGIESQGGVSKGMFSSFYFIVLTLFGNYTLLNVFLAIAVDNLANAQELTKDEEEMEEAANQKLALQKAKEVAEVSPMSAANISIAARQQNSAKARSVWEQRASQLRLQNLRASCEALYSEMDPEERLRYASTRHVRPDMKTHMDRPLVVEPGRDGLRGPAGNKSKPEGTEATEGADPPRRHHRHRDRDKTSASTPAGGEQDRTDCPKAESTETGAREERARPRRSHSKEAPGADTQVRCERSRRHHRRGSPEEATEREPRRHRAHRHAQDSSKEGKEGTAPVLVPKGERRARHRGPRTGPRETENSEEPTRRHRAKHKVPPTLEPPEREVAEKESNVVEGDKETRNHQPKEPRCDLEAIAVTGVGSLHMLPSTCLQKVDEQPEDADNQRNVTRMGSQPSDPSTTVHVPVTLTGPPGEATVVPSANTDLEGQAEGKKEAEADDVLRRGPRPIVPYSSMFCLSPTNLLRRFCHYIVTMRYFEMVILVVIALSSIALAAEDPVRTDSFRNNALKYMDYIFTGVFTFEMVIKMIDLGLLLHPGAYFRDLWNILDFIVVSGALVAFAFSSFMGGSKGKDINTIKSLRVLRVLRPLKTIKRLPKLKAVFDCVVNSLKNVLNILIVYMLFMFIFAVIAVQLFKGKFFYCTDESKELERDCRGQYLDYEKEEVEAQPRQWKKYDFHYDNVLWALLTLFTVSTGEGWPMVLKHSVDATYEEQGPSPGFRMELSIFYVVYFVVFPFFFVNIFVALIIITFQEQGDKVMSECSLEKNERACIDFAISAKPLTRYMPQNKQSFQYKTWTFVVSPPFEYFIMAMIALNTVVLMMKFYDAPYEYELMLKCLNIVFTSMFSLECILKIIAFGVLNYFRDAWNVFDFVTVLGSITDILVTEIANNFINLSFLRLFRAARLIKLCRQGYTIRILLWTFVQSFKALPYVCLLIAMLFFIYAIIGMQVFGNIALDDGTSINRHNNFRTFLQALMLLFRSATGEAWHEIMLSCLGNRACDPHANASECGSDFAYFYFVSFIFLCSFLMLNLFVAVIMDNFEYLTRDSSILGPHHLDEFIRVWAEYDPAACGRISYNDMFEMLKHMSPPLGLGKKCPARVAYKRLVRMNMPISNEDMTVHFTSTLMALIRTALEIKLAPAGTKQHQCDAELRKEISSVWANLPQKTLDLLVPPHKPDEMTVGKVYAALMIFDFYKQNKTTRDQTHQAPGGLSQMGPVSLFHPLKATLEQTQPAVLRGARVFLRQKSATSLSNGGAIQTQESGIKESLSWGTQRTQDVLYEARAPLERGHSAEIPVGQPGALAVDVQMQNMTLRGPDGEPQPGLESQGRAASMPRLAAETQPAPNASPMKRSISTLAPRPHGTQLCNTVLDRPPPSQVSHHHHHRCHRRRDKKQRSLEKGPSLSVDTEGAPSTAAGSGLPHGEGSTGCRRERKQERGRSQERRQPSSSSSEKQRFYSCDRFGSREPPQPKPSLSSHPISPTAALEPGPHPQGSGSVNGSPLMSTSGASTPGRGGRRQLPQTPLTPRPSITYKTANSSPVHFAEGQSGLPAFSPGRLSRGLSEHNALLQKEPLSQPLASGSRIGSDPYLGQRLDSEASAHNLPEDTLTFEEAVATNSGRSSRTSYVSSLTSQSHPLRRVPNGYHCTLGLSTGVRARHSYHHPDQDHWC

Molecule: ω-conotoxin MVIIA
- duration of reduced thermal hypersensitivity and mechanical allodynia ([1]; in vivo): 2 to 4 h
- time of maximal effect ([1]; in vivo): 2 h

Molecule: CN1CC[C@]23c4c5ccc(O)c4O[C@H]2[C@@H](O)C=C[C@H]3[C@H]1C5 [morphine]
- conditioned place preference [2]: positive condition place preference

Molecule: myr-tat-CBD3 (peptide)
- percent inhibition of CaV2.2-CRMP2 binding at 10 μM [3]: > 81%

Molecule: CC(C)C[C@H](NC(=O)CNC(=O)[C@H](CCCNC(=N)N)NC(=O)[C@@H]1CCCN1C(=O)[C@@H](NC(=O)CNC(=O)[C@H](CCCNC(=N)N)NC(=O)[C@H](CC(C)C)NC(=O)[C@H](CCC(=O)O)NC(=O)[C@H](C)NC(=O)[C@H](CC(C)C)NC(=O)[C@H](CCCNC(=N)N)NC(=O)[C@H](CO)NC(=O)[C@H](CCCNC(=N)N)NC(=O)[C@H](C)NC(=O)[C@H](CCCNC(=N)N)NC(=O)[C@H](CCCNC(=N)N)NC(=O)[C@H](CCCNC(=N)N)NC(=O)[C@H](CCC(N)=O)NC(=O)[C@H](CCCNC(=N)N)NC(=O)[C@H](CCCNC(=N)N)NC(=O)[C@H](CCCCN)NC(=O)[C@H](CCCCN)NC(=O)[C@H](CCCNC(=N)N)NC(=O)CNC(=O)[C@@H](N)Cc1ccc(O)cc1)C(C)C)C(=O)O [tat-CBD3] (H-YGRKKRRQRRRARSRLAELRGVPRGL-OH)
- average time on rotarod over the course of 300 minutes [4]: 180 ± 0 s

Molecule: NCC1(CC(=O)O)CCCCC1 [gabapentin]
- block of CaV2.2 currents after acute treatments [5]: ineffective in blocking currents
- peak effect, reversal of hypersensitivity ([1]; intrathecal, von Frey on incised paw, 60 minutes after injection): ~ 19%

Molecule: CCCCCCCCCCCCCC(=O)NCC(=O)N[C@@H](Cc1ccc(O)cc1)C(=O)NCC(=O)N[C@@H](CCCNC(=N)N)C(=O)N[C@@H](CCCCN)C(=O)N[C@@H](CCCCN)C(=O)N[C@@H](CCCNC(=N)N)C(=O)N[C@@H](CCCNC(=N)N)C(=O)N[C@@H](CCC(N)=O)C(=O)N[C@@H](CCCNC(=N)N)C(=O)N[C@@H](CCCNC(=N)N)C(=O)N[C@@H](CCCNC(=N)N)C(=O)N[C@@H](C)C(=O)N[C@@H](CCCNC(=N)N)C(=O)N[C@@H](CO)C(=O)N[C@@H](CCCNC(=N)N)C(=O)N[C@@H](CC(C)C)C(=O)N[C@@H](C)C(=O)N[C@@H](CCC(=O)O)C(=O)N[C@@H](CC(C)C)C(=O)N[C@@H](CCCNC(=N)N)C(=O)NCC(=O)N[C@H](C(=O)N1CCC[C@H]1C(=O)N[C@@H](CCCNC(=N)N)C(=O)NCC(=O)N[C@@H](CC(C)C)C(=O)O)C(C)C [myr-tat-CBD3] (Myristoyl-GYGRKKRRQRRRARSRLAELRGVPRGL-OH; C-terminus assumed)
- expression of phosphorylated CRMP2 at sites 522, 509/514, 555 [6]: no changes
- time for which maintenance of thermal and tactile hypersensitivity was blocked ([7]; 20 μg/5 μL i.t., 24 hours after incision, n = 5): at least 4 hours
- withdrawal threshold (tactile) ([7]; at 5 hours after i.t. injection, 20 μg/5 μL): ~ 11 g
- duration of reversal of thermal hypersensitivity ([7]; spinal administration after surgery): ~ 4 hours
- effect on Na+ currents [8]: did not affect
- carrageenan-induced thermal hypersensitivity vs vehicle [9]: significantly attenuated
- number of action potentials (APs) [10]: significantly decreased
- extent of CRMP2 dimer or tetramer [11]: does not alter
- Manders overlap coefficient (MOC), CaV2.2 with CRMP2 [12]: 0.65
- Pearson correlation coefficient (PCC), CaV2.2 with CRMP2 [12]: 0.60
- effect on Ca2+ currents, acute application ([13]; acute application (5–30 minutes), data not shown): unable to inhibit currents
- inhibition of Ca2+ currents ([13]; chronic application (~24 hours), 20 μM overnight, n = 14 to 16 cells): ~ 40%
- activation of Ca2+ currents ([13]; chronic application, 20 μM, Boltzmann fits): no changes
